Results reported in ChEMBL document CHEMBL1124697, “A new family of water-soluble, third generation antitumor platinum complexes” (J Med Chem, 1989).
Activity calls are given as the source filed them.

How the values were obtained:
Mus musculus = assay: Tumor weight inhibition against human mammary MX-1 in Athymic mice after 50 mg/kg optimal dose; type: functional, organism-based; parameters: dose 50 mg/kg; conditions: at 50 mg/kg
Colon 26 [1] = assay: Percent in life span when compound administered at 50 mg/kg againstColon 26 cells in balb/C mice; type: functional, organism-based; parameters: dose 50 mg/kg; conditions: Mus musculus
Summary of the method: (§1)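 Colon 26 tumor in Balb/C mice. Dosing ip on days 1, 5 and 9 after tumor inoculation, with a 30-day observation period. Readouts are median % increase in life span over control mice and % survivors, given at the optimal dose. Activity threshold is ILS ≥25%. A ≥15% drop in ILS or body weight is rated toxic.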

Colon 26 [2] = assay: Percent survivors when compound administered at 50 mg/kg againstColon 26 cells in balb/C mice; type: functional, organism-based; parameters: dose 50 mg/kg; conditions: Mus musculus; summary of the method: as §1
L1210 [3] = assay: Percent increase in life span when compound administered at 12.5 mg/kg against L1210 leukemia cells in BDF1 mice; type: functional, organism-based; parameters: dose 12.5 mg/kg; conditions: Mus musculus
Summary of the method: (§2)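 BDF1 mice bearing P388, L1210 or cisplatin-resistant L1210 leukemia; ip dosing on days 1, 5 and 9 relative to tumor inoculation, 30-day observation. Median % ILS over controls at optimal dose plus % survivors; ≥25% ILS counted as active, ≥15% reduction in ILS or body weight over controls rated toxic.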

L1210 [4] = assay: Percent increase in life span when compound administered at 50 mg/kg against L1210 cisplatin resistant leukemia cells in BDF1 mice; IA=inactive; type: functional, organism-based; parameters: dose 50 mg/kg; conditions: Mus musculus; summary of the method: as §2
L1210 [5] = assay: Percent survivors when compound administered at 50 mg/kg against L1210 cisplatin resistant leukemia cells in BDF1 mice; IA=inactive; type: functional, organism-based; parameters: dose 50 mg/kg; conditions: Mus musculus
Summary of the method: (§3)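 BDF1 mice inoculated with P388, L1210 or cisplatin-resistant L1210 leukemia. Compound given ip on days 1, 5 and 9 relative to tumor inoculation, and mice observed for 30 days. Median % increase in life span over controls and % survivors are reported at the optimal dose. Activity requires ILS ≥25%. Toxicity is rated when ILS or body weight is reduced by ≥15%.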

P388 [6] = assay: Percent survivors when compound administered at 100 mg/kg against P388 leukemia cells in BDF1 mice; type: functional, organism-based; parameters: dose 100 mg/kg; conditions: Mus musculus; summary of the method: as §3
P388 [7] = assay: Percent increase in life span when compound administered at 100 mg/kg against P388 leukemia cells in BDF1 mice; type: functional, organism-based; parameters: dose 100 mg/kg; conditions: Mus musculus; summary of the method: as §2
B16 [8] = assay: Percent increase in life span when compound administered at 0.4 mg/kg against B-16 melanoma cells in […] mice; type: functional, organism-based; parameters: dose 0.4 mg/kg; conditions: Mus musculus
Summary of the method: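 B-16 melanoma in […] mice; compounds given ip daily on days 1–9 relative to tumor inoculation, animals followed 60 days. Read-out median % increase in life span over controls at optimal dose with % survivors; activity threshold ILS ≥25%; ≥15% reduction in ILS or body weight versus controls rated toxic.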

B16 [9] = assay: Percent survivors when compound administered at 0.4 mg/kg against B-16 melanoma cells in […] mice; type: functional, organism-based; parameters: dose 0.4 mg/kg; conditions: Mus musculus
Summary of the method: (§4)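 Median % increase in life span versus controls and % survivors are recorded at the optimal dose. ILS ≥25% counts as active, and a ≥15% reduction in ILS or body weight counts as toxic.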

Colon 26 [10] = assay: Percent in life span when compound administered at 1 mg/kg againstColon 26 cells in balb/C mice; type: functional, organism-based; parameters: dose 1 mg/kg; conditions: Mus musculus
Summary of the method: (§5)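 Colon 26 in Balb/C mice. Test agents given ip on days 1, 5 and 9 relative to tumor inoculation; mice observed 30 days. Median % increase in life span at optimal dose, with % survivors noted; ILS ≥25% over controls required for activity; ILS or body weight reduced ≥15% versus controls rated toxic.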

Colon 26 [11] = assay: Percent survivors when compound administered at 1 mg/kg againstColon 26 cells in balb/C mice; type: functional, organism-based; parameters: dose 1 mg/kg; conditions: Mus musculus; summary of the method: as §1
L1210 [12] = assay: Percent increase in life span when compound administered at 6.2 mg/kg against L1210 leukemia cells in BDF1 mice; type: functional, organism-based; parameters: dose 6.2 mg/kg; conditions: Mus musculus; summary of the method: as §2
P388 [13] = assay: Percent survivors when compound administered at 6.2 mg/kg against P388 leukemia cells in BDF1 mice; type: functional, organism-based; parameters: dose 6.2 mg/kg; conditions: Mus musculus; summary of the method: as §3
P388 [14] = assay: Percent increase in life span when compound administered at 6.2 mg/kg against P388 leukemia cells in BDF1 mice; type: functional, organism-based; parameters: dose 6.2 mg/kg; conditions: Mus musculus; summary of the method: as §2
[15] = Water solubility was determined; type: ADME; conditions: buffer
B16 [16] = assay: Percent increase in life span when compound administered at 12.5 mg/kg against B-16 melanoma cells in […] mice; type: functional; conditions: Mus musculus; summary of the method: as §4
B16 [17] = assay: Percent survivors when compound administered at 12.5 mg/kg against B-16 melanoma cells in […] mice; type: functional; conditions: Mus musculus; summary of the method: as §4
Colon 26 [18] = assay: Percent in life span when compound administered at 25 mg/kg against Colon 26 cells in balb/C mice; type: functional, organism-based; parameters: dose 25 mg/kg; conditions: Mus musculus; summary of the method: as §5
Colon 26 [19] = assay: Percent survivors when compound administered at 25 mg/kg against Colon 26 cells in balb/C mice; type: functional, organism-based; parameters: dose 25 mg/kg; conditions: Mus musculus; summary of the method: as §1
L1210 [20] = assay: Percent survivors when compound administered at 25 mg/kg against L1210 leukemia cells in BDF1 mice; type: functional, organism-based; parameters: dose 25 mg/kg; conditions: Mus musculus; summary of the method: as §3
L1210 [21] = assay: Percent increase in life span when compound administered at 25 mg/kg against L1210 leukemia cells in BDF1 mice; type: functional, organism-based; parameters: dose 25 mg/kg; conditions: Mus musculus; summary of the method: as §2
L1210 [22] = assay: Percent increase in life span when compound administered at 25 mg/kg against L1210 cisplatin resistant leukemia cells in BDF1 mice; type: functional, organism-based; parameters: dose 25 mg/kg; conditions: Mus musculus; summary of the method: as §2
L1210 [23] = assay: Percent survivors when compound administered at 25 mg/kg against L1210 cisplatin resistant leukemia cells in BDF1 mice; type: functional, organism-based; parameters: dose 25 mg/kg; conditions: Mus musculus; summary of the method: as §3
P388 [24] = assay: Percent survivors when compound administered at 25 mg/kg against P388 leukemia cells in BDF1 mice; type: functional; conditions: Mus musculus; summary of the method: as §3
P388 [25] = assay: Percent increase in life span when compound administered at 25 mg/kg against P388 leukemia cells in BDF1 mice; type: functional; conditions: Mus musculus; summary of the method: as §3

## CARBOPLATIN
Mus musculus
  inhibition: 90%
Colon 26 [1]
  Increase: 85%
Colon 26 [2]
  Survivors: 17%
L1210 [3]
  Increase: 35%
L1210 [4]
  Increase: inactive
L1210 [5]
  Survivors: inactive
P388 [6]
  Survivors: 6%
P388 [7]
  Increase: 144%

## CISPLATIN
B16 [8]
  Increase: 36%
B16 [9]
  Survivors: 0%
Colon 26 [10]
  Increase: 47%
Colon 26 [11]
  Survivors: 17%
L1210 [12]
  Increase: 96%
L1210 [4]
  Increase: inactive
L1210 [5]
  Survivors: inactive
P388 [13]
  Survivors: 17%
P388 [14]
  Increase: 140%

## Platinum:2,4,10,15-Tetraoxa-8,16-diaza-dispiro[5.2.6.2]heptadecane-11,14-dione [listing 1 of 2 here]
[15]
  Water solubility: 10000 µg/mL

## Platinum:2,4,10,15-Tetraoxa-8,16-diaza-dispiro[5.2.6.2]heptadecane-11,14-dione [listing 2 of 2 here]
B16 [16]
  Increase: 56%
B16 [17]
  Survivors: 0%
Colon 26 [18]
  Increase: 46%
Colon 26 [19]
  Survivors: 0%
L1210 [20]
  Survivors: 1%
L1210 [21]
  Increase: 110%
L1210 [22]
  Increase: 44%
L1210 [23]
  Survivors: 0%
P388 [24]
  Survivors: 1%
P388 [25]
  Increase: 120%

## Platinum:3,3-Dichloro-8,15-dioxa-2,4-diaza-dispiro[5.2.5.2]hexadecane
[15]
  Water solubility: 200 µg/mL

## Platinum:8,8-Dichloro-1,3-dioxa-7,9-diaza-spiro[4.5]decane
[15]
  Water solubility: < 200 µg/mL
